Series [1] in a line: Displacement of [3H] ifenprodil from GluN2B/GluN1a (unknown origin) expressed in mouse L(tk-) cell membranes incubated for 120 mins by scintillation counting method. Further details: species or system Homo sapiens. The procedure, abridged: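 Membranes from mouse L(tk-) cells co-transfected with dexamethasone-inducible GluN1a/GluN2B (1:5), induced 24 h with 4 μM dexamethasone plus 4 μM ketamine.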

The nature of series [2]: Stability of compound in aqueous HCl solution at pH 2 after 24 hrs by HPLC analysis. In kind it is physicochemical. The following applies: buffer, pH 2, 24 h. The procedure, abridged:
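Compound (25 μL of 10 mM DMSO stock) added to 1 mL aqueous buffered solution, pH 2 or pH 7.4, stirred 24 h at room temperature, analyzed by HPLC-MS; deemed stable if peak area remained 95–105%.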

The target of series [3] is Mu-type opioid receptor (Homo sapiens, UniProt P35372). Nature of the series: Displacement of [3H]DAMGO from human MOR expressed in CHO-K1 cells membranes after 60 mins by micro beta scintillation counting method. In kind it is cell membranes. An outline of the steps:
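Human MOR in CHO-K1 membranes (20 µg) with 1 nM [3H]DAMGO in 50 mM Tris-HCl, 5 mM MgCl2, pH 7.4, 27 °C for 60 min. Test compound at five concentrations; 10 µM naloxone defines nonspecific binding. Filtered, washed thrice with ice-cold 10 mM Tris-HCl, counted by liquid scintillation.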

Series [4] in a line: Drug metabolism in human liver microsomes at 1 uM incubated for 1 hr in presence of NADPH by UPLC-MS analysis. In kind it is ADME, Microsome. The following applies: read-out: Drug metabolism. The procedure, abridged: (§1)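 Liver microsomes, compound 1 µM, 37 °C for 1 h in 50 mM Na/K phosphate pH 7.4, 3 mM MgCl2, NADPH-regenerating system, CYP 0.3 nmol/mL. Aliquots at 0, 10, 20, 40, 60 min quenched with cold acetonitrile, supernatants by UPLC-MS/MS; % parent remaining at end reported. Terfenadine as positive control.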

Series [5] addresses 5-hydroxytryptamine receptor 1A (Homo sapiens) (UniProt P08908). The series is described as follows: Displacement of [3H]8-OH-DPAT from human 5HT1A receptor at 1 uM incubated for 2 hrs scintillation counting method relative to control. An outline of the steps: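 Human 5-HT1A-enriched membranes (10 μg), 2 nM [3H]-8-OH-DPAT, 50 mM Tris-HCl/5 mM MgCl2 pH 7.4, 0.1% DMSO final, 2 h at 37 °C; 10 μM 5-HT for nonspecific binding. Compound at 1 μM; radioligand displacement read after GF/C filtration.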
Background: In a radioligand displacement assay an active substance lowers the binding of a labelled ligand.

The target in series [6] is Sodium-dependent noradrenaline transporter (Homo sapiens) (UniProt P23975). The series is described as follows: Displacement of [3H]nisoxetine from recombinant human norepinephrine transporter at 1 uM after 60 mins by scintillation counting method relative to control. An outline of the steps:
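Human NET-enriched membranes (1 μg), 5 nM [3H]nisoxetine in 50 mM Tris-HCl, 120 mM NaCl, 5 mM KCl, pH 7.4, 1% DMSO final; 60 min at 4 °C; 10 μM desipramine for nonspecific binding. Single 1 μM compound; filtration, displacement of radioligand.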

The target of series [7] is CYP2D6 (Homo sapiens, UniProt P10635). The series is described as follows: Inhibition of recombinant human CYP2D6 at 1 uM by fluorescence probe substrate-based flurometric analysis. In kind it is ADME.
Sequence of CYP2D6 (P10635 whole entry): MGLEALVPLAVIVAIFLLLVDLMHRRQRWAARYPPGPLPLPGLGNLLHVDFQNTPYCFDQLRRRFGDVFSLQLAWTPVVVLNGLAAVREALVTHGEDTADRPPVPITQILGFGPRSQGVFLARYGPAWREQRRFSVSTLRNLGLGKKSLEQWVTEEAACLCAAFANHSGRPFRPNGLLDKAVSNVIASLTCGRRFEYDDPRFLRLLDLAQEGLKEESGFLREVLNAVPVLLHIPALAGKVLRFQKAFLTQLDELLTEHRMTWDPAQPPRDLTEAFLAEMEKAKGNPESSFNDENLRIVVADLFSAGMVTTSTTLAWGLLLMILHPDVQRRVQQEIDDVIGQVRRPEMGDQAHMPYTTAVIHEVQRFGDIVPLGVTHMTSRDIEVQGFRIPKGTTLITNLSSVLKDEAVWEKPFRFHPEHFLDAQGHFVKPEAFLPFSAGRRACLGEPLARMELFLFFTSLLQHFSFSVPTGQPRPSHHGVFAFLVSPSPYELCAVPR
For series [8], the target named is Sodium-dependent serotonin transporter (Homo sapiens) (UniProt P31645). The series is described as follows: Displacement of [3H]imipramine from human serotonin transporter at 1 uM after 30 mins by scintillation counting method relative to control. The procedure, abridged: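 Human SERT-enriched membranes (3.5 μg) incubated 30 min at 27 °C with 3 nM [3H]imipramine in Tris-HCl/120 mM NaCl/5 mM KCl pH 7.4, 0.1% DMSO; 200 μM imipramine for nonspecific binding. Compound at 1 μM; displacement after filtration.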
Sequence of Sodium-dependent serotonin transporter (Homo sapiens) (P31645 whole entry, looked up): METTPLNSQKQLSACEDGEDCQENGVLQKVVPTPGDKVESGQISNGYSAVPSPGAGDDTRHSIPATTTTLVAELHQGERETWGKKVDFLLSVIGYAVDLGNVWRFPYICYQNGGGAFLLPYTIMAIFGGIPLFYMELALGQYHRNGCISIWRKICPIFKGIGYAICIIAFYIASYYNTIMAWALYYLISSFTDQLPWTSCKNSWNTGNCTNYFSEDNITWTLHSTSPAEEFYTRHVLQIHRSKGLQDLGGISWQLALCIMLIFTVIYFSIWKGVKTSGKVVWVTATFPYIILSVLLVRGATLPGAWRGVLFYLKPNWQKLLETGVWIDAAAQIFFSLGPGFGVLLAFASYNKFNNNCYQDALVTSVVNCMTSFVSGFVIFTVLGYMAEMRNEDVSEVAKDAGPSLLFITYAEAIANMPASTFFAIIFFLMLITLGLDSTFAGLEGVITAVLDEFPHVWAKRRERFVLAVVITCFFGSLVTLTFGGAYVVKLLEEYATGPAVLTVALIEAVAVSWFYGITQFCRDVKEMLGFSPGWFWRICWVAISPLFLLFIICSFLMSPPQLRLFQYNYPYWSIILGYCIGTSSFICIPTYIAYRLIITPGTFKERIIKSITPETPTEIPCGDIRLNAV

The target in series [9] is Sigma non-opioid intracellular receptor 1 (Cavia porcellus, UniProt Q60492). In kind it is cell membranes.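 Further: radioligand displacement of [3H]-(+)-pentazocine from guinea pig brain cortex membranes, 120 min incubation, bound radioactivity read by scintillation counting.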
Sequence of Sigma non-opioid intracellular receptor 1 (Q60492 whole entry): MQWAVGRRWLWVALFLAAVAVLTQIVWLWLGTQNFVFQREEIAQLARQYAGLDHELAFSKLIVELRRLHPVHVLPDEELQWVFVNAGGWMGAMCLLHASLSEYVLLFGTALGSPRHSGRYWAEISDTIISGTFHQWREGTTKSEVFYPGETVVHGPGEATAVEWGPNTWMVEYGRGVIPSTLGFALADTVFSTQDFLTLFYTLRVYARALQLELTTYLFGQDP
The nature of series [10]: Drug metabolism in rat liver microsomes at 1 uM incubated for 1 hr in presence of NADPH by UPLC-MS analysis. In kind it is ADME, Microsome. The following applies: read-out: Drug metabolism. An outline of the steps:
as §1
In general terms: Liver microsomes are vesicles of endoplasmic reticulum, rich in cytochrome P450 enzymes.

The structures appear in SMILES notation. Bounds are passed on as bounds.

Sequence of 5-hydroxytryptamine receptor 1A (Homo sapiens) (P08908 whole entry): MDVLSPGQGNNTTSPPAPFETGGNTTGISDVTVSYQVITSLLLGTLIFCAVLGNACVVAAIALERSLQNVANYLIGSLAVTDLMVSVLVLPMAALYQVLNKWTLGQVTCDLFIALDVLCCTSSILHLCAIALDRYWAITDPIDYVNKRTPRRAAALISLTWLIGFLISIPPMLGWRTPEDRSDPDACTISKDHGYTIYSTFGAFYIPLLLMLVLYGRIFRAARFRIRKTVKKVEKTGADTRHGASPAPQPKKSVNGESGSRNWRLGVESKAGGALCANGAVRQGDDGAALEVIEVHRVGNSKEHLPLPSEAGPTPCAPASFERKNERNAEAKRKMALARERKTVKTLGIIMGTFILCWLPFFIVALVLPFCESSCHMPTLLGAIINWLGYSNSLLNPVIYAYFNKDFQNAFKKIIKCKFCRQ
Sequence of Mu-type opioid receptor (P35372 whole entry): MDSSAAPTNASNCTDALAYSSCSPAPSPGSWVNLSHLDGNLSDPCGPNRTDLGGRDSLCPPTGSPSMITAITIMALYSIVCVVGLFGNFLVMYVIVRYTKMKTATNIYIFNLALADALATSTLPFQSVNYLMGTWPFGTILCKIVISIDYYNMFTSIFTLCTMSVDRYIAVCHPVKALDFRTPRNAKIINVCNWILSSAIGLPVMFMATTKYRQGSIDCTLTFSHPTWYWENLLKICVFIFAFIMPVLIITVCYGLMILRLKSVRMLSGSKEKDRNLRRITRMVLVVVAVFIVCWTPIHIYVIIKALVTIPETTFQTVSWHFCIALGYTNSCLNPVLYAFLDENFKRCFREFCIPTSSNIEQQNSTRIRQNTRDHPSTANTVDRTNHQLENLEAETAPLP
Sequence of Sodium-dependent noradrenaline transporter (Homo sapiens) (P23975 whole entry): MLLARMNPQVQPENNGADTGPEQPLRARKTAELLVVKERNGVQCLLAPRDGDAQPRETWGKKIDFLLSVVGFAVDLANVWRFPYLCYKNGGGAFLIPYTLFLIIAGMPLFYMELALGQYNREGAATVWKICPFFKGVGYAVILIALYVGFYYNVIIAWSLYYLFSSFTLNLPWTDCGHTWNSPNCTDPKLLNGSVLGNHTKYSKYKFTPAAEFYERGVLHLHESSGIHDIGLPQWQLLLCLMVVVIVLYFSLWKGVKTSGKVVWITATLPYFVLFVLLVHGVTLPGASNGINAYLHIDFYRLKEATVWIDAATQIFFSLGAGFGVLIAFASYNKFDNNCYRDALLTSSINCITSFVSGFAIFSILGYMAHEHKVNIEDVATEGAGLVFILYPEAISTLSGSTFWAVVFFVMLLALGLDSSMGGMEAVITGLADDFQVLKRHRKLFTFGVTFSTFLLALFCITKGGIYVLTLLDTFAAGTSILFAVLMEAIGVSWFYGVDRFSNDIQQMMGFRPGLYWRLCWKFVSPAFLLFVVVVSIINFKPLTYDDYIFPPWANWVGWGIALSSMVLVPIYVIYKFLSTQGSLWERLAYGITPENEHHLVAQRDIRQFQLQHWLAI

Consider `COc1ccc2c(c1)CCN(CCC(F)Cc1ccccc1)CC2` (stereo not given), for which the Ki (in general, a measure of affinity in units of concentration, obtained from inhibition or displacement) in [1] is 120 nM; in series [3], above 1000 nM; in series [9], 6.6 nM. The Stability result in series [2] is reported as “Stable”. For the same molecule, the metabolised at 1 h, 1 µM in series [4] and in series [10] was 100% each time. In addition, the inhibition (usually the share of the control response that was lost under treatment) is 70% in series [5], below 50% in [6] and below 50% in series [8]. Further, the inhibition at 1 µM in [7] was determined as 55%.
